High-throughput results from PubChem.
GPR7 antag: blocks human GPR7 receptor signaling; P48145; GPR7-expressing cells, fluorescence antagonist assay; 1.1% of 290,000 active; inhibition, % at 4.4 µM; AID 1861; in the data active = inhibition above about 16%, passing the limit was not always enough;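 also: cells stimulated with the agonist NPW; 0% = agonist with vehicle and 100% = vehicle without agonist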
EP2 mod: modulates human prostaglandin E2 receptor EP2 signaling; P43116; EP2-expressing cells, cAMP HTRF FRET, PGE2 co-stimulation; induction, % at 25 µM; 0.83% of 260,000 active; AID 940;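 active = compounds whose cAMP rise, as percent of the full-agonist control response, exceeds 60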;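 also: rat C6 glioma line stably carrying human EP2 under a CMV promoter; the protocol text gives 20 µM as final concentration; 100% = response of wells given 1 µM PGE2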
Target sequence (P43116 whole entry, looked up): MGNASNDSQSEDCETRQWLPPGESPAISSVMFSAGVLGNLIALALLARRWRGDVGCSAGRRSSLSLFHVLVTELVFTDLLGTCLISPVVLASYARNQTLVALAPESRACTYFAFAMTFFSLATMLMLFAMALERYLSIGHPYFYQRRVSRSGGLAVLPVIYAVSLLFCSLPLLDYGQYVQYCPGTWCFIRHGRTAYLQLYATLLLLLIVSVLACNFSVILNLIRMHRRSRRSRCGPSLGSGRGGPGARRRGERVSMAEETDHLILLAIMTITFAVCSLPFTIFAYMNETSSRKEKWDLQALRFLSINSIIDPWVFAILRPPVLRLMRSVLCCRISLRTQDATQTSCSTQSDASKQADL
CHO parental Ca: signal in parental CHO cells, OX1R antagonist counter-screen | parental CHO-K1, ATP-induced calcium, Fluo-8 fluorescence | inhibition, % at 5.6 µM | 0.63% of 330,000 active;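 active = inhibition above that plate's mean sample inhibition plus 3 SD, cut at about 26% in these data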;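 also: 0% = ATP-challenged DMSO wells and 100% = DMSO wells without ATP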
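material = parental CHO cells | also added = ATP as calcium-mobilizing challenge | dosing = single point at 5.6 µM | detection = intracellular calcium via Fluo-8 no-wash fluorescent dye | read-out = % inhibition | benchmarks = low control ATP plus DMSO, high control DMSO only | repeats = one well per compound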
OX1R antag-1: blocks the human orexin 1 receptor; inhibition, % at 5 µM; 0.43% of 330,000 active; O43613; CHO/OX1R cells, Fluo-8 calcium fluorescence, orexin A;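 active = inhibition above its plate's threshold, mean inhibition of all tested compounds on the plate plus 3 SD, cut at about 37% in these data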;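 also: 0% = orexin A challenge wells and 100% = SB-334867-A antagonist wells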
Target sequence (O43613 whole entry, looked up): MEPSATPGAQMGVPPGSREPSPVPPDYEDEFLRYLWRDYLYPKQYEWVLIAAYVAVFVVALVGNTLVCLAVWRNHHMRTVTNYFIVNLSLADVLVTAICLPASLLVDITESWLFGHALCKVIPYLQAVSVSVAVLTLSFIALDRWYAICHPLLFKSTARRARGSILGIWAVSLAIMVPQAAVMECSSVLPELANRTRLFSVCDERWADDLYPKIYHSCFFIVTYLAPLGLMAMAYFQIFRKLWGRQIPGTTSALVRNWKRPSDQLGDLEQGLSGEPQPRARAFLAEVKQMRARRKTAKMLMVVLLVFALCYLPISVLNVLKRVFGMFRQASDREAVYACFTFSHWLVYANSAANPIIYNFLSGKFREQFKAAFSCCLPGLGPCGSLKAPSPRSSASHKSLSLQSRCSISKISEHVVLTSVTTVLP
OX1R antag-2: antagonists of human orexin 1 receptor (OX1R); O43613; OX1R-expressing cells, FRET antagonist read-out; inhibition, % at 6.6 µM; 1.8% of 330,000 active; in the data active = inhibition mostly above about 38%, no sharp cut-off; inactive = mostly below about 40%;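 also: 0% = agonist challenge alone and 100% = reference antagonist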
EP2 antag: EP2 receptor (human) inhibition. AID 1422. 0.52% of 260,000 active. C6 glioma cells expressing human EP2, cAMP TR-FRET; cells stimulated with saturating PGE2. inhibition, % at 25 µM. P43116;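 active = percent inhibition above 40 after rounding to a whole number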;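 also: rat C6 glioma host cells with rolipram phosphodiesterase inhibitor present; the protocol text gives 20 µM as final concentration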
GPR7 antag cf: human GPR7 antagonism, confirmation assay | shares compounds with GPR7 antag | inhibition, % at 4.4 µM | GPR7-expressing cells, calcium fluorescence antagonist mode | 52% of 2,400 active; in the data active = inhibition above about 24%;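 also: stimulated with the GPR7 agonist NPW; 0% = agonist plus vehicle and 100% = vehicle alone without agonist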
MCHR1 antagonist: counter-screen for GPR7 antagonists: antagonists of human MCHR1; shares compounds with GPR7 antag; MCHR1-expressing cells, fluorescence antagonist assay; inhibition, % at 4.4 µM; 62% of 2,400 active; AID 2148; in the data active = inhibition above about 22%;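 also: 0% = vehicle with agonist and 100% = vehicle without agonist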
The depositor's hits bear a star; nt = no result shown. Shown are actives, neighbours in structure and some others; about 3.7% of the full set was active somewhere.

SMILES | GPR7 antag | EP2 mod | CHO parental Ca | OX1R antag-1 | OX1R antag-2 | EP2 antag | GPR7 antag cf | MCHR1 antagonist
CCSc1nc2ccccc2n1CCC(=O)O | -0.7 | 8.0 | -0.8 | -1.0 | 16.1 | 7.9 | nt | nt
Cc1ccnc(NC(=S)NC(=O)c2ccco2)c1 | -5.1 | 11.7 | 3.4 | -0.5 | 17.1 | nt | nt | nt
O=C(Cn1nc(-c2ccccc2)ccc1=O)Nc1ccc(-n2cnnn2)cc1 | 26.6* | -37.4 | -2.1 | 8.0 | 28.5 | 4.3 | 11.7 | 41.3*
Cc1ccc(Nc2cc(C)nn2-c2nc(C)cc(C)n2)cc1 | -8.3 | 40.7 | -22.5 | -41.2 | 26.1 | 11.0 | nt | nt
Cc1ccc2nc(NC(=O)CN3CCN(c4ccccn4)CC3)sc2c1 | -4.1 | nt | -12.7 | -38.6 | -6.4 | nt | nt | nt
COc1cccc(-n2ccnc2SCC(=O)Nc2ccccc2F)c1 | 21.3* | -31.7 | 3.7 | -9.4 | 5.1 | 7.9 | 18.0 | 3.0
CCC(C(=O)Nc1ccccc1-c1ccccc1)c1ccccc1 (stereo unspecified) | -11.1 | 43.6 | -27.7 | -31.8 | 13.2 | 6.7 | nt | nt
O=C(NCCN1CCOCC1)C12CC3CC(C1)CC(c1ccccc1)(C3)C2 | -1.0 | -20.1 | -26.9 | -31.3 | 17.0 | 3.5 | nt | nt
O=C(c1csc2c1CCCC2)N1CCN(c2ccccc2)CC1 | 34.6* | -24.8 | -16.2 | -19.1 | 11.0 | 22.6 | 23.5 | 12.4
COc1ccc(S(=O)(=O)N(C)CC(=O)NCc2ccco2)cc1 | -7.7 | 5.3 | -11.1 | -16.9 | 0.4 | 12.5 | nt | nt
Cc1cc(N2CCCCC2)nc(N)n1 | 42.7* | -49.7 | 1.7 | -15.2 | 6.5 | 13.8 | 53.3* | 75.2*
Cn1c(=O)cc2c3c(c(N4CCCCC4)ccc31)C(=O)c1ccccc1-2 | -16.9 | -0.1 | -11.4 | -25.5 | 13.7 | 15.0 | nt | nt
CC(c1ccccc1C(O)(c1ccccc1)c1ccccc1)N(C)C (stereo unspecified) | 68.3* | -37.0 | 30.2* | 32.4 | 4.9 | 14.2 | 91.7* | 96.2*
Cc1cccc(C)c1OCC(=O)Nc1ccc2c(c1)C(=O)NC2=O | 32.5* | nt | -10.4 | -4.5 | 30.1 | nt | 27.2* | 28.8*
CC(=O)c1cccc(NC(=O)NC2CC3CCCC(C2)N3CC(C)C)c1 (stereo unspecified) | -14.0 | 6.1 | -9.4 | -7.0 | 14.5 | 9.0 | nt | nt
Cc1ccc(S(=O)(=O)O/N=C2\CCCc3ccccc32)cc1 | 3.8 | 16.5 | -2.2 | -19.7 | 19.8 | 10.6 | nt | nt
O=[N+]([O-])c1ccc(C2CC(c3ccccc3)=Nc3ccccc3S2)cc1 (stereo unspecified) | 18.1 | 28.4 | -28.0 | -11.7 | 7.8 | 16.8 | -1.0 | 73.7*
CC(=O)OCCNc1cc(Sc2nc3ccccc3[nH]2)c2nonc2c1[N+](=O)[O-] | 33.5* | 1.4 | 48.0* | 29.4 | 98.4* | 32.3 | 60.0* | 101.2*
COc1ccc(S(=O)(=O)N(CC(=O)NCCCN(C)C)c2ccc(C)cc2)cc1OC | 5.6 | 8.2 | -14.1 | -15.8 | 11.8 | 12.3 | nt | nt
COc1cc(C(=O)O/N=C(\N)c2cccc([N+](=O)[O-])c2)cc(OC)c1OC | -14.8 | 18.6 | -5.3 | -2.7 | 4.7 | 0.7 | nt | nt
CNC(=O)CCn1nc(-c2ccc(Cl)cc2)c2ccccc2c1=O | 24.2* | -9.7 | -7.4 | -39.1 | 33.6 | 7.1 | -12.8 | -1.5
C=CCc1cccc([C@@H]2[C@@H](C)CC[C@H]3C(=O)N4[C@@H](c5cc(OC)c(OC)c(OC)c5)c5[nH]c6ccccc6c5C[C@H]4C(=O)N23)c1 | 33.1* | -29.0 | -17.5 | -22.4 | 2.7 | nt | 8.4 | 5.8
COc1ccc(CN(C)c2nc(-c3cccnc3)nc3ccccc23)cc1OC | -10.6 | -11.6 | -18.2 | -23.9 | 21.7 | 4.1 | nt | nt
O=C(Oc1cccc(NC(=O)c2ccccc2Cl)c1)c1ccc([N+](=O)[O-])cc1 | 34.7* | -3.5 | 3.2 | -10.8 | 36.0 | 14.2 | 43.3* | 55.6*
Cc1ccccc1N(CC(=O)NCCSc1ccccn1)S(=O)(=O)c1ccccc1 | -4.9 | 28.2 | -30.6 | -20.9 | 40.1 | 6.5 | nt | nt
SMILES | GPR7 antag | EP2 mod | CHO parental Ca | OX1R antag-1 | OX1R antag-2 | EP2 antag | GPR7 antag cf | MCHR1 antagonist
N=c1c(C(=O)NCc2ccco2)cc2c(=O)n3ccccc3nc2n1Cc1ccc(Cl)cc1 | -0.4 | nt | -13.3 | -21.8 | 58.4 | 0.6 | nt | nt
CCOc1ccc(-c2ncncc2-c2ccccc2OC)c(O)c1 | -11.2 | nt | -22.5 | -50.5 | 8.8 | nt | nt | nt
C=CCN(CC=C)S(=O)(=O)c1ccc(NC(=S)NC(=O)Cc2ccc(OC)cc2)cc1 | 34.3* | 31.9 | 5.3 | 8.5 | 12.4 | 6.8 | 50.2* | 64.8*
O=C(CN1C(=O)COc2ccc(S(=O)(=O)N3CCCC3)cc21)NC1CCCCCCC1 | 27.2* | 1.4 | -11.6 | -23.9 | -2.5 | 0.6 | -2.8 | 4.5
COc1cccc(C2=CC(c3cccs3)n3ncnc3N2)c1 (stereo unspecified) | nt | -87.0 | nt | nt | nt | 22.2 | nt | nt
CN(C)S(=O)(=O)c1cc(C(=O)O)c(NC2CCCCC2)cc1Cl | -2.1 | 3.4 | 6.2 | -3.6 | 12.5 | 6.3 | nt | nt
Cc1ccc(NCC(=O)N/N=C/c2ccc(OC(=O)c3ccco3)cc2)cc1 | 30.5* | 5.9 | -14.5 | 2.0 | 2.8 | 9.9 | 30.7* | 11.2
CC1CCCC(C)N1C(=O)c1ccc(S(=O)(=O)NCc2ccco2)cc1 (stereo unspecified) | 30.5* | nt | 18.7 | -31.2 | 26.3 | nt | 4.0 | 23.4*
Cc1ccc(CS(=O)Cc2ccc(C(=O)NCc3ccccc3Br)o2)cc1 (stereo unspecified) | -0.8 | nt | -26.4 | -16.7 | 4.7 | nt | nt | nt
COC(=O)c1ccc(NC(=O)c2nc(S(=O)(=O)Cc3cccc(C)c3)ncc2Cl)cc1 | 32.0* | nt | 28.0 | 45.2 | 20.8 | nt | 72.1* | 85.9*
CCC1(C)N([O-])C(C)=C(c2ccccc2)[N+]1=O (stereo unspecified) | 28.1* | 1.9 | -5.7 | -13.4 | 14.1 | 7.6 | -7.4 | 12.3
Nc1nc(-c2ccc(S(=O)(=O)N3CCCCC3)cc2)cs1 | nt | nt | -1.8 | 9.6 | 5.7 | nt | nt | nt
COc1ccc(OC)c(C(=O)CSc2nnc(COc3ccc(C)cc3)o2)c1 | nt | 10.0 | nt | nt | nt | 7.9 | nt | nt
O=C(NCc1ccc(F)cc1F)c1cc(COc2c(F)cccc2F)on1 | 0.6 | -16.2 | -7.4 | -26.5 | 15.6 | 4.3 | nt | nt
COc1ccccc1OCC(=O)NNC(=O)C1CCN(c2ncnc3sc(C)c(C)c23)CC1 | nt | nt | -18.0 | -3.8 | 9.0 | nt | nt | nt
CCN1CCN(c2c(Cl)cccc2NC(=O)c2ccc([N+](=O)[O-])o2)CC1 | 27.8* | nt | -15.0 | -14.1 | 55.9* | nt | 33.9* | 33.6*
CCCCn1c(N)c(N(CC)C(=O)CSc2nnnn2-c2cc(C)ccc2C)c(=O)[nH]c1=O | 23.3* | 7.2 | -6.5 | -16.0 | -2.2 | 5.9 | -8.5 | -9.7
CCSc1nsc(NC(=O)Nc2cccc(OC)c2)n1 | 28.3* | nt | 43.5* | 28.7 | 51.7* | nt | 36.9* | 61.5*
